Source: ChEMBL document CHEMBL4387702, “Design and synthesis novel di-carbonyl analogs of curcumin (DACs) act as potent anti-inflammatory agents against LPS-induced acute lung injury (ALI)” (Eur J Med Chem, 2019)
The source made the active and inactive calls. No cut-off for these calls is given here.

Tests used:
RAW264.7 [1] = test: Inhibition of MAPK/NFkappaB in ICR mouse RAW264.7 cells assessed as reduction in LPS-induced IL6 production at 10 uM pretreated for 0.5 hrs followed by LPS challenge and measured after 24 hrs by ELISA relative to control; assay type: cell-based
RAW264.7 [2] = test: Inhibition of MAPK/NFkappaB in ICR mouse RAW264.7 cells assessed as reduction in LPS-induced TNFalpha production at 10 uM pretreated for 0.5 hrs followed by LPS challenge and measured after 24 hrs by ELISA relative to control; assay type: cell-based
RAW264.7 [3] = test: Cytotoxicity against ICR mouse RAW264.7 cells assessed as effect on cell proliferation at 10 uM after 24 hrs by MTT assay; assay type: cell-based; conditions: raw264.7, 24 h
RAW264.7 [4] = test: Inhibition of MAPK/NFkappaB in ICR mouse RAW264.7 cells assessed as reduction in LPS-induced TNF-alpha production at 10 uM pretreated for 0.5 hrs followed by LPS challenge and measured after 24 hrs by ELISA relative to curcumin; assay type: cell-based
RAW264.7 [5] = test: Inhibition of MAPK/NFkappaB in ICR mouse RAW264.7 cells assessed as reduction in LPS-induced TNF-alpha production at 10 uM pretreated for 0.5 hrs followed by LPS challenge and measured after 24 hrs by ELISA relative to piperlongumine; assay type: cell-based
RAW264.7 [6] = test: Inhibition of MAPK/NFkappaB in ICR mouse RAW264.7 cells assessed as reduction in LPS-induced IL6 production at 10 uM pretreated for 0.5 hrs followed by LPS challenge and measured after 24 hrs by ELISA relative to piperlongumine; assay type: cell-based
[7] = test system: peritoneal macrophages (Mus musculus); test: Inhibition of MAPK/NFkappaB in ICR mouse peritoneal macrophages assessed as reduction in LPS-induced IL6 production at 10 uM pretreated for 0.5 hrs followed by LPS challenge and measured after 24 hrs by ELISA relative to curcumin
RAW264.7 [8] = test: Inhibition of MAPK/NFkappaB in ICR mouse RAW264.7 cells assessed as reduction in LPS-induced IL6 production pretreated for 0.5 hrs followed by LPS challenge and measured after 24 hrs by ELISA; assay type: cell-based
[9] = target: Transcription factor p65 (Mus musculus) (UniProt Q04207); test: Inhibition of LPS-induced NFkappaB p65 nuclear translocation in ICR mouse RAW264.7 cells preincubated for 0.5 hrs followed by LPS challenge and measured after 40 mins by DAPI staining-based immunofluorescence microscopic analysis; assay type: cell-based
In short: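 RAW 264.7 cells were pretreated with compound for 0.5 h, then given LPS for 40 min (methods) or 45 min (legend). Cells were fixed with 4% paraformaldehyde and permeabilized in methanol. Anti-p65 (1:200) was applied overnight at 4 °C, then PE-conjugated secondary (1:200) for 2 h. Nuclei were stained with DAPI and cells viewed by fluorescence microscopy.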

RAW264.7 [10] = test: Inhibition of MAPK/NFkappaB in ICR mouse RAW264.7 cells assessed as reduction in LPS-induced TNFalpha production pretreated for 0.5 hrs followed by LPS challenge and measured after 24 hrs by ELISA; assay type: cell-based
[11] = Stability in pH 7.4 phosphate buffer assessed as compound decomposition measured up to 25 mins by UV-Vis spectroscopy; assay type: physicochemical; conditions: pH 7.4, 25 min
In short: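 Compound stability was followed by recording UV-visible absorption spectra in phosphate buffer at pH 7.4.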

RAW264.7 [12] = test: Inhibition of LPS-induced ERK phosphorylation in ICR mouse RAW264.7 cells at 10 uM preincubated for 0.5 hrs followed by LPS challenge and measured after 30 mins by immunoblotting analysis; assay type: cell-based
In short: (§1)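 RAW 264.7 cells were pretreated with compound for 0.5 h and then stimulated with LPS for 30 min. Lysates were resolved on 10% or 12% SDS-PAGE and transferred to nitrocellulose. Membranes were blocked in TBS (pH 7.6) with 0.05% Tween 20 and 5% milk. Blots were probed for p-p38, p38, p-ERK, ERK, IκBα and GAPDH, detected with HRP secondaries and ECL.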

RAW264.7 [13] = test: Inhibition of NFkappaB/MAPK signaling in LPS-induced mouse RAW264.7 cells assessed as down regulation of IkappaB expression at 10 uM preincubated for 0.5 hrs followed by LPS-challenge and measured after 30 mins by immunoblotting analysis; assay type: cell-based; in short: as §1
[14] = target: MAP kinase p38 (Mus musculus) (UniProt P47811+O08911+Q9WUI1+Q9Z1B7); test: Inhibition of LPS-induced p38 MAPK phosphorylation in ICR mouse RAW264.7 cells at 10 uM preincubated for 0.5 hrs followed by LPS challenge and measured after 30 mins by immunoblotting analysis; assay type: cell-based; in short: as §1

Chain of Transcription factor p65 (Mus musculus) (Q04207 whole entry): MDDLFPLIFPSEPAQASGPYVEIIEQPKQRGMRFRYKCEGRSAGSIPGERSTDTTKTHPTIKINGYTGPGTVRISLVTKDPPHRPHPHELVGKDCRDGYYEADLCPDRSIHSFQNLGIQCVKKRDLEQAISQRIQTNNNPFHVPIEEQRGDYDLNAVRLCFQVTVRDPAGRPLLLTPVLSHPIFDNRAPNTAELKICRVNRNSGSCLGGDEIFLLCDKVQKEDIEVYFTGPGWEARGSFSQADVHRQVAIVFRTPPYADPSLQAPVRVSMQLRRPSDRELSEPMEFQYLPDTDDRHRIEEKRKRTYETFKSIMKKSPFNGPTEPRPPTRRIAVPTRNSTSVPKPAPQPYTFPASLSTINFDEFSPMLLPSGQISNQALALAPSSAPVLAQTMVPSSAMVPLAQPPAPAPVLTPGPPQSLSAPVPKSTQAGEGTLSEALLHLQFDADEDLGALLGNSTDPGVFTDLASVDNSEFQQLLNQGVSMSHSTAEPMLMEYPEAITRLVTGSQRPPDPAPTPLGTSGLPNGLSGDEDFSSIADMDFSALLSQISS

SMILES	inhibition (RAW264.7 [1])	inhibition (RAW264.7 [2])	Activity (RAW264.7 [3])	further results
COc1cc(/C=C/C(=O)N2CCC/C(=C\c3cc(OC)c(OC)c(OC)c3)C2=O)cc(OC)c1OC	39.6 to 99.5%	39.6 to 99.5%	Non-Toxic	–
COc1cc(/C=C2\CCCN(C(=O)/C=C/c3ccccc3C(F)(F)F)C2=O)cc(OC)c1OC	–	–	Non-Toxic	inhibition (RAW264.7 [4]): < 85.3%; inhibition (RAW264.7 [5]): < 85.3%; inhibition (RAW264.7 [6]): < 85.3%; inhibition [7]: < 85.3%
COc1cc(/C=C2\CCCN(C(=O)/C=C/c3ccccc3OC(C)=O)C2=O)cc(OC)c1OC	39.6 to 99.5%	39.6 to 99.5%	Non-Toxic	–
COc1ccc(F)c(/C=C/C(=O)N2CCC/C(=C\c3cc(OC)c(OC)c(OC)c3)C2=O)c1	46.8 to 68.2%	38.5 to 53.4%	Non-Toxic	–
COc1ccccc1/C=C/C(=O)N1CCC/C(=C\c2cc(OC)c(OC)c(OC)c2)C1=O	39.6 to 99.5%	39.6 to 99.5%	Non-Toxic	–
COc1cc(/C=C2\CCCN(C(=O)/C=C/c3cccc(F)c3)C2=O)cc(OC)c1OC	–	–	Non-Toxic	inhibition (RAW264.7 [4]): < 85.3%; inhibition (RAW264.7 [5]): < 85.3%; inhibition (RAW264.7 [6]): < 85.3%; inhibition [7]: < 85.3%
COc1cccc(/C=C/C(=O)N2CCC/C(=C\c3cc(OC)c(OC)c(OC)c3)C2=O)c1	39.6 to 99.5%	39.6 to 99.5%	Non-Toxic	–
COc1cc(/C=C2\CCCN(C(=O)/C=C/c3cccc(Br)c3)C2=O)cc(OC)c1OC	–	–	Non-Toxic	inhibition (RAW264.7 [4]): < 85.3%; inhibition (RAW264.7 [5]): < 85.3%; inhibition (RAW264.7 [6]): < 85.3%; inhibition [7]: < 85.3%
COc1cc(/C=C2\CCCN(C(=O)/C=C/c3ccc(F)c(F)c3)C2=O)cc(OC)c1OC	39.6 to 99.5%	39.6 to 99.5%	Non-Toxic	–
COc1cccc(/C=C/C(=O)N2CCC/C(=C\c3cc(OC)c(OC)c(OC)c3)C2=O)c1OC	inactive	inactive	Non-Toxic	–
COc1ccc(/C=C/C(=O)N2CCC/C(=C\c3cc(OC)c(OC)c(OC)c3)C2=O)c(OC)c1	39.6 to 99.5%	39.6 to 99.5%	Non-Toxic	–
COc1cc(/C=C2\CCCN(C(=O)/C=C/c3ccc(OC(C)=O)cc3)C2=O)cc(OC)c1OC	39.6 to 99.5%	39.6 to 99.5%	Non-Toxic	–
COc1cc(/C=C2\CCCN(C(=O)/C=C/c3ccc(F)cc3)C2=O)cc(OC)c1OC	–	–	Non-Toxic	inhibition (RAW264.7 [4]): < 85.3%; inhibition (RAW264.7 [5]): < 85.3%; inhibition (RAW264.7 [6]): < 85.3%; inhibition [7]: < 85.3%
COc1ccc(/C=C/C(=O)N2CCC/C(=C\c3cc(OC)c(OC)c(OC)c3)C2=O)cc1OC(C)=O	39.6 to 99.5%	39.6 to 99.5%	Non-Toxic	–
COc1cc(/C=C2\CCCN(C(=O)/C=C/c3c(Cl)cccc3Cl)C2=O)cc(OC)c1OC	39.6 to 99.5%	39.6 to 99.5%	Non-Toxic	–
COc1cc(/C=C2\CCCN(C(=O)/C=C/c3cc(C)ccc3C)C2=O)cc(OC)c1OC	39.6 to 99.5%	39.6 to 99.5%	Non-Toxic	–
COc1cc(/C=C2\CCCN(C(=O)/C=C/c3c(F)cccc3Cl)C2=O)cc(OC)c1OC	46.8 to 68.2%	38.5 to 53.4%	Non-Toxic	–
COc1cc(/C=C/C(=O)CC(=O)/C=C/c2ccc(O)c(OC)c2)ccc1O [CURCUMIN]	Active	Active	Non-Toxic	inhibition (RAW264.7 [8]): Active; inhibition [9]: Active; inhibition (RAW264.7 [10]): Active; Stability [11]: Unstable; inhibition (RAW264.7 [12]): Active; inhibition (RAW264.7 [13]): Active; inhibition [14]: Active
COc1cc(/C=C2\CCCN(C(=O)/C=C/c3cc(F)ccc3F)C2=O)cc(OC)c1OC	46.8 to 68.2%	38.5 to 53.4%	Non-Toxic	–
COc1cc(/C=C2\CCCN(C(=O)/C=C/c3ccc(Br)cc3)C2=O)cc(OC)c1OC	–	–	Non-Toxic	inhibition (RAW264.7 [4]): < 85.3%; inhibition (RAW264.7 [5]): < 85.3%; inhibition (RAW264.7 [6]): < 85.3%; inhibition [7]: < 85.3%
COc1cc(/C=C2\CCCN(C(=O)/C=C/c3ccccc3Cl)C2=O)cc(OC)c1OC	–	–	Non-Toxic	inhibition (RAW264.7 [4]): < 85.3%; inhibition (RAW264.7 [5]): < 85.3%; inhibition (RAW264.7 [6]): < 85.3%; inhibition [7]: < 85.3%
COc1cc(/C=C2\CCCN(C(=O)/C=C/c3ccc([N+](=O)[O-])cc3)C2=O)cc(OC)c1OC	94.1%	38.6%	Non-Toxic	–
COc1cc(/C=C/C(=O)N2CCC=CC2=O)cc(OC)c1OC [PIPLARTINE]	Active	Active	Non-Toxic	–
COc1cc(OC)c(OC)cc1/C=C/C(=O)N1CCC/C(=C\c2cc(OC)c(OC)c(OC)c2)C1=O	39.6 to 99.5%	39.6 to 99.5%	Non-Toxic	–
COc1cc(/C=C2\CCCN(C(=O)/C=C/c3ccc(Cl)cc3Cl)C2=O)cc(OC)c1OC	46.8 to 68.2%	38.5 to 53.4%	Non-Toxic	–
COc1cc(/C=C2\CCCN(C(=O)/C=C/c3ccccc3O)C2=O)cc(OC)c1OC	39.6 to 99.5%	39.6 to 99.5%	Non-Toxic	–
COc1cc(/C=C2\CCCN(C(=O)/C=C/c3ccccc3F)C2=O)cc(OC)c1OC	–	–	Non-Toxic	inhibition (RAW264.7 [4]): < 85.3%; inhibition (RAW264.7 [5]): < 85.3%; inhibition (RAW264.7 [6]): < 85.3%; inhibition [7]: < 85.3%
COc1ccc(/C=C/C(=O)N2CCC/C(=C\c3cc(OC)c(OC)c(OC)c3)C2=O)c(F)c1	39.6 to 99.5%	39.6 to 99.5%	Non-Toxic	–
COc1cc(/C=C2\CCCN(C(=O)/C=C/c3ccc(F)cc3Cl)C2=O)cc(OC)c1OC	46.8 to 68.2%	38.5 to 53.4%	Non-Toxic	–
